# Test results: ChEMBL document CHEMBL4118104, “Design, Synthesis, and Evaluation of Orally Bioavailable Quinoline-Indole Derivatives as Innovative Multitarget-Directed Ligands: Promotion of Cell Proliferation in the Adult Murine Hippocampus for the Treatment of Alzheimer's Disease” (J Med Chem, 2018)
# Calls of active or inactive are those of the source. The rule behind the calls is not given here.
# Tests used:
# [1] = target: Amyloid-beta precursor protein (Homo sapiens) (UniProt P05067); test: Inhibition of amyloid beta (1 to 42) (unknown origin) self-induced aggregation at 5 uM after 48 hrs in presence of melatonin by thioflavin-T fluorescence assay relative to control
# Amyloid-beta precursor protein (Homo sapiens), sequence (P05067 whole entry): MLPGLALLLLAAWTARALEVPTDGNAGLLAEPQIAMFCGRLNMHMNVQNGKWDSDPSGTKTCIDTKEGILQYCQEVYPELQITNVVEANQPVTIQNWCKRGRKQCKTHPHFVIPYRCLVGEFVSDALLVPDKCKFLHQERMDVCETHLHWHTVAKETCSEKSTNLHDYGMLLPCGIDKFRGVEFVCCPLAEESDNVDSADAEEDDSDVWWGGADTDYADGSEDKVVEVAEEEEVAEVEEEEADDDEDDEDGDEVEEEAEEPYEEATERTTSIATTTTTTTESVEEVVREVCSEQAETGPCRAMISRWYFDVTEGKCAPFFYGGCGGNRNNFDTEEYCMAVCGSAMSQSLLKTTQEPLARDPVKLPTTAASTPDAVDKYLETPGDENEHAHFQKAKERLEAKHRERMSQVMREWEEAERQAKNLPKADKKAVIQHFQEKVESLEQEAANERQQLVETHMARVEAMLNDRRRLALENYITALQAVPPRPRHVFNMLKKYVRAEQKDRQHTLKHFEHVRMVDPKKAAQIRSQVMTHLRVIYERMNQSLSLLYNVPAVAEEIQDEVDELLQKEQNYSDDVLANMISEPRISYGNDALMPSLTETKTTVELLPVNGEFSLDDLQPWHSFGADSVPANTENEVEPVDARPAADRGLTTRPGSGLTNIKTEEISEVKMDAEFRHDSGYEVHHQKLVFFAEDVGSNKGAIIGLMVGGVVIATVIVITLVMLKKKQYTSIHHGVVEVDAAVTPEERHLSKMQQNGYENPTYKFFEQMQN
# Method in brief: (§1)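 ThT assay of Aβ1-42 self-aggregation: Aβ1-42 25 µM with inhibitor 5 µM (5:1); three independent experiments, each in triplicate.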
# [2] = Antioxidant activity assessed as AAPH radical scavenging activity by measuring trolox equivalent at 10 to 20 uM preincubated for 10 mins followed by AAPH addition measured every min for 120 mins in presence of melatonin by ORAC-FL assay; type: functional
# Method in brief: (§2)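 ORAC-FL: compound at 10 µM (or 20 µM) in 75 mM phosphate pH 7.4 with fluorescein (70 nM final), preincubated 10 min at 37 °C, then AAPH added. Fluorescence (ex 485/em 520) read each minute for 120 min. Net AUC converted to Trolox equivalents via a 10–100 µM Trolox curve; three independent experiments.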
# [3] = system: SH-SY5Y; test: Neuroprotective activity against t-BuOOH-induced oxidative stress in human SH-SY5Y cells assessed as inhibition ROS accumulation pre-incubated for 24 hrs before t-BuOOH challnge for 30 mins by DCFH-DA probe based fluorescence assay; type: functional, cell-based
# Method in brief: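 SH-SY5Y cells; test agents at 1–0.01 µM, oxidative stress induced by tert-butyl hydroperoxide; intracellular ROS read by DCFH-DA fluorescence; at least three independent experiments in sextuplicate; EC50 derived.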
# [4] = target: Amyloid-beta precursor protein (Homo sapiens) (UniProt P05067); test: Induction of disaggregation of amyloid beta (1 to 42) (unknown origin) fibrils at compound to amyloid beta ratio of 1:1 after 48 hrs by thioflavin-T fluorescence assay relative to control
# Method in brief: (§3)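 Aβ1-42 at 25 µM with compound at 1:1 in 50 mM PBS, pH 7.4, 37 °C, read by ThT fluorescence or by TEM. Disaggregation was done on preformed aggregates. ThT data are mean ± SD of at least three experiments.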
# [5] = system: Mus musculus; test: Induction of cell proliferation in C57BL/6 mouse hippocampal neurons in DG region assessed as BrdU-incorporation at 0.5 uL/hr, icv for 7 days by immunohistochemical analysis (reference value: 7.8%); type: functional
# [6] = system: Mus musculus; test: Induction of cell proliferation in C57BL/6 mouse hippocampal neurons in DG region assessed as BrdU-incorporation at 30 mg/kg, po administered via gavage for 7 days by immunohistochemical analysis (reference value: 2.2%); type: functional
# Method in brief: (§4)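 C57BL/6 mice, 12 weeks old, n = 6, individually housed beforehand without wheels. Compound gavaged 30 mg/kg/day for 7 days with daily IP BrdU 50 mg/kg; BrdU+ cells counted by immunohistochemistry per hippocampal volume; two-way ANOVA.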
# [7] = Antioxidant activity assessed as AAPH radical scavenging activity by measuring trolox equivalent at 10 to 20 uM preincubated for 10 mins followed by AAPH addition measured every min for 120 mins in presence of clioquinol by ORAC-FL assay; type: functional; method in brief: as §2
# [8] = Inhibition of Cu2+ - induced amyloid beta (1 to 42) (unknown origin) aggregation at compound/amyloid beta/Cu2+ ratio of 2:1:1 after 48 hrs by thioflavin T-based fluorometric assay relative to control; conditions: concentration not given here
# Method in brief: (§5)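 Chelator, Aβ1-42 (25 µM) and Cu2+ at 2:1:1 in HEPES/NaCl, pH 6.6, 37 °C; inhibition measured on fresh peptide and disaggregation on preformed Cu2+-Aβ aggregates. Read by ThT fluorescence (at least three experiments) or by TEM.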
# [9] = system: Mus musculus; test: Induction of cell proliferation in C57BL/6 mouse hippocampal neurons in CA1 region assessed as BrdU-incorporation at 30 mg/kg, po administered via gavage for 7 days by immunohistochemical analysis (reference value: 2.3%); type: functional; method in brief: as §4
# [10] = Induction of disaggregation of Cu2+ -associated amyloid beta (1 to 42) (unknown origin) fibrils assessed as small-sized nonfibrillar amorphos amyloid beta at compound/amyloid beta/Cu2+ ratio of 2:1:1 after 48 hrs by TEM analysis; method in brief: as §5
# [11] = system: Mus musculus; test: Induction of cell proliferation in C57BL/6 mouse hippocampal neurons in CA3 region assessed as BrdU-incorporation at 30 mg/kg, po administered via gavage for 7 days by immunohistochemical analysis (reference value: 1.5%); type: functional; method in brief: as §4
# [12] = system: Mus musculus; test: Induction of cell proliferation in C57BL/6 mouse hippocampal neurons in CA2 region assessed as BrdU-incorporation at 30 mg/kg, po administered via gavage for 7 days by immunohistochemical analysis (reference value: 2.4%); type: functional; method in brief: as §4
# [13] = system: Mus musculus; test: Induction of cell proliferation in C57BL/6 mouse hippocampal neurons in CA1 region assessed as BrdU-incorporation at 0.5 uL/hr, icv for 7 days by immunohistochemical analysis (reference value: 3.2%); type: functional
# [14] = system: Mus musculus; test: Induction of cell proliferation in C57BL/6 mouse hippocampal neurons in CA3 region assessed as BrdU-incorporation at 0.5 uL/hr, icv for 7 days by immunohistochemical analysis (reference value: 1.4%); type: functional
# [15] = target: Amyloid-beta precursor protein (Homo sapiens) (UniProt P05067); test: Inhibition of amyloid beta (1 to 42) (unknown origin) self-induced aggregation at 5 uM after 48 hrs in presence of clioquinol by thioflavin-T fluorescence assay relative to control; method in brief: as §1
# [16] = target: Amyloid-beta precursor protein (Homo sapiens) (UniProt P05067); test: Inhibition of amyloid beta (1 to 42) (unknown origin) self-induced aggregation at compound to amyloid beta ratio of 1:1 after 48 hrs by thioflavin-T fluorescence assay relative to control; conditions: concentration not given here; method in brief: as §3
# [17] = system: Mus musculus; test: Induction of cell proliferation in C57BL/6 mouse hippocampal neurons in CA2 region assessed as BrdU-incorporation at 0.5 uL/hr, icv for 7 days by immunohistochemical analysis (reference value: 2.4%); type: functional
# [18] = Inhibition of Cu2+ - induced amyloid beta (1 to 42) (unknown origin) aggregation assessed as small-sized nonfibrillar amorphos amyloid beta at compound/amyloid beta/Cu2+ ratio of 2:1:1 after 48 hrs by TEM analysis; method in brief: as §5
# [19] = target: Amyloid-beta precursor protein (Homo sapiens) (UniProt P05067); test: Induction of disaggregation of Cu2+ -associated amyloid beta (1 to 42) (unknown origin) fibrils at compound/amyloid beta/Cu2+ ratio of 2:1:1 after 48 hrs by thioflavin T-based fluorometric assay relative to control; method in brief: as §5
# [20] = system: Mus musculus; test: Cognition enhancement activity in double APP/PS1 transgenic Alzheimer's disease mouse model assessed as increase in number of virtual platform crossing at 30 mg/kg/day, po for 80 days by Morris water maze test; type: functional, organism-based
# Method in brief: (§6)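 APP/PS1 mice, six months old, gavaged 30 mg/kg/day in 0.5% CMC-Na for 80 days. Probe trial was a single 90 s free swim with the platform absent; effective region is twice the platform diameter. n = 10, mean ± SD, two-way ANOVA.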
# [21] = system: Mus musculus; test: Cognition enhancement activity in double APP/PS1 transgenic Alzheimer's disease mouse model assessed as increase in number of effective region crossing at 30 mg/kg/day, po for 80 days by Morris water maze test; type: functional, organism-based; method in brief: as §6
# [22] = system: Mus musculus; test: Cognition enhancement activity in double APP/PS1 transgenic Alzheimer's disease mouse model assessed as decrease in path searching behavior at 30 mg/kg/day, po for 80 days by Morris water maze test; type: functional, organism-based
# Method in brief: (§7)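 APP/PS1 double transgenic mice, six months old, gavaged 30 mg/kg/day in 0.5% CMC-Na for 80 days; vehicle mice and WT C57BL/6 received blank CMC-Na. Escape latency recorded daily over the training trials; n = 10, mean ± SD, two-way ANOVA.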
# [23] = system: PC-12; test: Induction of rat PC12 cell proliferation at 0.5 to 50 uM after 72 hrs by microscopic analysis; type: functional, cell-based
# Method in brief: (§8)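 Undifferentiated PC12 cells cultured 72 h with compound at 0.5–50 µM (images at 10 µM) or with NGF 50 ng/ml, then examined under a digital microscope.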
# [24] = system: Mus musculus; test: Cognition enhancement activity in double APP/PS1 transgenic Alzheimer's disease mouse model assessed as decrease in escape latency at 30 mg/kg/day, po for 80 days by Morris water maze test; type: functional, organism-based; method in brief: as §7
# [25] = system: PC-12; test: Induction of rat PC12 cell proliferation at 10 uM after 72 hrs by microscopic analysis; type: functional, cell-based; method in brief: as §8
# [26] = target: Amyloid-beta precursor protein (Homo sapiens) (UniProt P05067); test: Inhibition of amyloid beta (1 to 42) (unknown origin) self-induced aggregation assessed as less dense fibrils at compound to amyloid beta ratio of 1:1 after 48 hrs by TEM analysis; method in brief: as §3
# [27] = target: Amyloid-beta precursor protein (Homo sapiens) (UniProt P05067); test: Inhibition of amyloid beta (1 to 42) (unknown origin) self-induced aggregation assessed as reduction in unstructured aggregates at compound to amyloid beta ratio of 1:1 after 48 hrs by TEM analysis; method in brief: as §3
# [28] = Metal chelating activity assessed as compound-Fe3+ complex formation by measuring absorption spectrum at 50 uM after 30 mins by UV-Visible spectrophotometric analysis (reference value: 314 nm)
# Method in brief: (§9)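 Ligand 50 µM alone or with 50 µM CuSO4, ZnCl2, FeSO4 or FeCl3 in 20 mM HEPES, 150 mM NaCl, pH 7.4; UV-vis absorbance spectra recorded. For Cu2+, titration at room temperature with absorbance at 338 nm gave stoichiometry.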
# [29] = Metal chelating activity assessed as compound-Fe2+ complex formation by measuring absorption spectrum at 50 uM after 30 mins by UV-Visible spectrophotometric analysis (reference value: 314 nm); method in brief: as §9
# [30] = target: Amyloid-beta precursor protein (Homo sapiens) (UniProt P05067); test: Inhibition of amyloid beta (1 to 42) (unknown origin) self-induced aggregation assessed as thinner fibrils at compound to amyloid beta ratio of 1:1 after 48 hrs by TEM analysis; method in brief: as §3
# [31] = system: PC-12; test: Induction of rat PC12 cell proliferation at 0.5 to 50 uM after 72 hrs in presence of ERK inhibitor U0126 by MTT assay; type: functional, cell-based
# Method in brief: (§10)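 PC12 cells treated with compound together with U0126 (ERK inhibitor, 1 µM) or SB203580 (p38 inhibitor, 1 µM); survival measured by MTT, expressed as percent of control, mean ± SD of at least three experiments.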
# [32] = Metal chelating activity assessed as compound-Zn2+ complex formation by measuring absorption spectrum at 50 uM after 30 mins by UV-Visible spectrophotometric analysis (reference value: 314 nm); method in brief: as §9
# [33] = target: Amyloid-beta precursor protein (Homo sapiens) (UniProt P05067); test: Induction of disaggregation of amyloid beta (1 to 42) (unknown origin) assessed as shorter aggregation at compound to amyloid beta ratio of 1:1 after 48 hrs by TEM analysis; method in brief: as §3
# [34] = Metal chelating activity assessed as compound-Cu2+ complex formation at 50 uM after 30 mins by mass spectrometry
# [35] = Metal chelating activity assessed as compound-Cu2+ complex formation by measuring absorption spectrum at 50 uM after 30 mins by UV-Visible spectrophotometric analysis (reference value: 314 nm); method in brief: as §9
# [36] = system: PC-12; test: Induction of rat PC12 cell proliferation at 0.5 to 50 uM after 72 hrs in presence of p38 inhibitor SB203580 by MTT assay; type: functional, cell-based; method in brief: as §10
# [37] = target: Amyloid-beta precursor protein (Homo sapiens) (UniProt P05067); test: Induction of disaggregation of amyloid beta (1 to 42) (unknown origin) assessed as narrow aggregation at compound to amyloid beta ratio of 1:1 after 48 hrs by TEM analysis; method in brief: as §3
EC50 [3],Compound,Activity [4],inhibition [8],Activity [10],inhibition [16],inhibition [18],Activity [19],Activity [20],Activity [21],Activity [22],Activity [23],Activity [24],Activity [25],also measured
> 1 µM,Oc1c(I)cc(Cl)c2cccnc12 [CLIOQUINOL],–,–,–,–,–,–,–,–,–,–,–,–,inhibition [1]: 22.5%; Activity (umolequiv/umol) [2]: 2.9
> 1 µM,COc1ccc2[nH]cc(CCNC(C)=O)c2c1 [MELATONIN],44.3%,47.8%,inactive,49.1%,inactive,24%,–,–,–,–,–,–,Activity [5]: 27.4%; Activity [6]: 9.4%; Activity (umolequiv/umol) [7]: 2.9; Activity [9]: 3.2%; Activity [11]: 1.5%; Activity [12]: 1.6%; Activity [13]: 2.7%; Activity [14]: 1.2%; inhibition [15]: 22.5%; Activity [17]: 2.1%
–,Oc1c(Cl)cc(Cl)c2ccc(-c3cc4cc5c(cc4[nH]3)OCO5)nc12,48.5 to 72.7%,–,–,48.6 to 71.6%,–,–,Active,Active,Active,Active,Active,Active,–
–,Oc1ccc2[nH]c(-c3ccc4c(Cl)cc(Cl)c(O)c4n3)cc2c1,48.5 to 72.7%,85.8%,Active,48.6 to 71.6%,Active,83.3%,Active,Active,Active,Active,Active,Active,inhibition [26]: Active; inhibition [27]: Active; Activity [28]: 309 nm; Activity [29]: 324 nm; inhibition [30]: Active; Activity [31]: inactive; Activity [32]: 309 nm; Activity [33]: Active; Activity [34]: Active; Activity [35]: 338 nm; Activity [36]: inactive; Activity [37]: Active
